Source: ChEMBL document CHEMBL2010740, “Synthesis and evaluation of 2-amido-3-carboxamide thiophene CB₂ receptor agonists for pain management” (Bioorg Med Chem Lett, 2012)

Key:
Assay type in all cases: cell-based
Cannabinoid receptor 2 [1] = target: T1, Cannabinoid receptor 2 (Rattus norvegicus, UniProt Q9QZN9); experiment: Displacement of [3H]CP-55940 from rat recombinant CB2 receptor expressed in HEK293 cells after 90 mins
T1 sequence (Q9QZN9 whole entry): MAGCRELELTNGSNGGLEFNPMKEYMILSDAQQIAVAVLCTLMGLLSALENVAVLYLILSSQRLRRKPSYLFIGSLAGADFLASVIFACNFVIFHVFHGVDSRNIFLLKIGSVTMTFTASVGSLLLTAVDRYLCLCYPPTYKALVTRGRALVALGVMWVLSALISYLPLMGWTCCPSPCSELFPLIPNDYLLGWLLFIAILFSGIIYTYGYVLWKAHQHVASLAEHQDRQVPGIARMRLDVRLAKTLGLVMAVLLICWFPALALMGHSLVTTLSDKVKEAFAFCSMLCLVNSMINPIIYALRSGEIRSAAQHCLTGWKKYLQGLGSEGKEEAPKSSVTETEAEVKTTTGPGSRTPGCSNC
Method in brief: (§1)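 Competitive binding: [³H]CP-55,940 displaced from membranes of HEK 293 cells stably transfected with human or rat CB₂, or CHO cells stably transfected with human or rat CB₁. Reported as pKi. Determinations >2 (duplicate of duplicate).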

Cannabinoid receptor 2 [2] = target: Cannabinoid receptor 2 (Homo sapiens, UniProt P34972); experiment: Displacement of [3H]CP-55940 from human recombinant CB2 receptor expressed in HEK293 cells after 90 mins; method in brief: as §1
Cannabinoid receptor 2 (Homo sapiens, UniProt P34972), sequence (P34972 whole entry): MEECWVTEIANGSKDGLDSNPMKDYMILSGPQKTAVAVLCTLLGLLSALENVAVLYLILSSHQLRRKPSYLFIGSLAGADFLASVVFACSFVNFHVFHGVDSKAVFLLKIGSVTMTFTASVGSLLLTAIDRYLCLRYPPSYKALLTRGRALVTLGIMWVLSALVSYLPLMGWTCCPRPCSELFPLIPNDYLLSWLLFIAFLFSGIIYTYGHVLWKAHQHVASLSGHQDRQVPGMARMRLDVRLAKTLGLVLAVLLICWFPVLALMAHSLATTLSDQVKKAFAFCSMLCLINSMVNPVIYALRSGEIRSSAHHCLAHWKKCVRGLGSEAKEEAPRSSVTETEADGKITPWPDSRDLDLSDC

Cannabinoid receptor 1 [3] = target: Cannabinoid receptor 1 (Homo sapiens, UniProt P21554); experiment: Displacement of [3H]CP-55940 from human recombinant CB1 receptor expressed in CHO cells after 90 mins; method in brief: as §1
Cannabinoid receptor 1 (Homo sapiens, UniProt P21554), sequence (P21554 whole entry): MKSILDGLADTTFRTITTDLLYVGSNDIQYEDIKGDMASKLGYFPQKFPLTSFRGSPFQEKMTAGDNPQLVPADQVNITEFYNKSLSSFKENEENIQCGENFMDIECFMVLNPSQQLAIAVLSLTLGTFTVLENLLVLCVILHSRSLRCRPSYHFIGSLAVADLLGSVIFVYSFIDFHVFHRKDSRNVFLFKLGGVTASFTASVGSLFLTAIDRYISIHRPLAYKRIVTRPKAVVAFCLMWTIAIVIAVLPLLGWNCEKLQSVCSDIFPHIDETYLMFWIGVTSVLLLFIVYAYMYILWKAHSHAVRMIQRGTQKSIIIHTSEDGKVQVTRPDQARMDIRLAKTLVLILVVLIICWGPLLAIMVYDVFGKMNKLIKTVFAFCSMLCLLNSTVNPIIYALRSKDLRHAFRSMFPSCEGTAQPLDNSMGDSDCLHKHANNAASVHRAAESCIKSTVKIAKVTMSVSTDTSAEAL

Cannabinoid receptor 1 [4] = target: Cannabinoid receptor 1 (Rattus norvegicus, UniProt P20272); experiment: Displacement of [3H]CP-55940 from rat recombinant CB1 receptor expressed in CHO cells after 90 mins; method in brief: as §1
Cannabinoid receptor 1 (Rattus norvegicus, UniProt P20272), sequence (P20272 whole entry): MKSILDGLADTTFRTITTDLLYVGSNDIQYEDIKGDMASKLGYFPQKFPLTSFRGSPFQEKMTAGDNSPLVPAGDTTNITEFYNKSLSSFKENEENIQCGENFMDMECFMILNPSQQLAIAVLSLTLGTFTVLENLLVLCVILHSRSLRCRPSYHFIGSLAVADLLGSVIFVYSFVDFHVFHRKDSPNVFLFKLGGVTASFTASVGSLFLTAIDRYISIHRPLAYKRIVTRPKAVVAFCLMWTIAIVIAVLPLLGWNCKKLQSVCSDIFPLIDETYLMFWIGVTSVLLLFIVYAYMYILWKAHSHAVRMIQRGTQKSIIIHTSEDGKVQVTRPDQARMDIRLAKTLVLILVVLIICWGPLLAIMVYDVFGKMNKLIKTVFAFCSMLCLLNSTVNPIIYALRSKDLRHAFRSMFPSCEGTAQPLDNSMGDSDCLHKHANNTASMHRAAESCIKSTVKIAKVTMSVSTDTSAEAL

Structure (SMILES): O=C(c1c(NC(=O)C23CC4CC(CC2C4)C3)sc2c1CCOC2)N1CCOCC1
- Ki (Cannabinoid receptor 2 [1]): > 10 µM
- Ki (Cannabinoid receptor 2 [2]): 0.0912 µM
- Ki (Cannabinoid receptor 1 [3]): > 10 µM
- Ki (Cannabinoid receptor 1 [4]): > 10 µM
